Results as given in article PMC12744306 (Probiotics and antimicrobial proteins, 2024).
In brackets after ≈: the same amount, converted by molar mass. Read-outs that look alike come from different tables or passages of the source. Each block holds one compound with its values, some of them ahead of it. Positions of bridges follow the written chain, without caps; N, C: chain ends. Non-standard residues stand in square brackets, D forms with d. Residues, ends and D or L forms follow the SMILES beside them. No end group written: not given here. *: point of attachment. X1 = CC[C@H](C)CCCCC(=O)*; Dab = NCC[C@H](N)C(=O)O

What was measured:
S. aureus USA300 [1] = type: cell-based; conditions: for activity against S. aureus USA300 under all these conditions: pH 6.2/8.1, 150 mM NaCl, human serum; for MIC in the presence of 150 mM NaCl: S. aureus
P. aeruginosa E411-17 [2] = test: Effects of pH, salts and serum on peptide activity; type: cell-based; conditions: different pH, salt and serum conditions
human red blood cells = test: Hemolytic assay; type: cell-based; conditions: 2% hRBC, 37°C, 1 h; for hemolysis: relative to 1% Triton X-100
Human liver HepG2 cells = type: cell-based
[3] = tested on: Human keratinocytes (HaCaT); test: Cytotoxicity assay; type: cell-based; conditions: 24 h, MTS
P. aeruginosa E411-17 [4] = test: Killing kinetics; type: cell-based; conditions: 4 × MIC, ~10^5 CFU/mL in MHB, 37°C, CFU count
S. aureus USA300 [5] = type: cell-based
S. epidermidis 1457 = type: cell-based
MRSA USA300 = test: Killing kinetics; type: cell-based, S. aureus; conditions: 4 × MIC, ~10^5 CFU/mL in MHB, 37°C, CFU count
Method in brief: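 MRSA USA300 was grown in MHB to OD600 ~0.3, then diluted to OD600 0.001 (~10⁵ CFU/mL). 1 mL was incubated at 37°C with test compound or reference antibiotic at 4× MIC. At 15, 30, 60, 90 and 120 min, 50 μL was serially diluted in PBS and plated on mannitol salt agar. CFU were counted after overnight growth at 37°C.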

bacteria = conditions: cited from earlier work
E. coli E423-17 = type: cell-based
A. baumannii B28-16 = type: cell-based
E. coli = conditions: cited from earlier work
P. aeruginosa E411-17 [6] = type: cell-based
K. pneumoniae E406-17 = type: cell-based; conditions: not shown
[7] = Table 3, sequence reversal experiment

Compound: CC[C@H](C)CCCCC(=O)N[C@@H](CCN)C(=O)N[C@H](C(=O)N[C@@H](CCN)C(=O)N[C@H]1CCNC(=O)[C@H]([C@@H](C)O)NC(=O)[C@H](CCN)NC(=O)[C@H](CCN)NC(=O)[C@H](CC(C)C)NC(=O)[C@@H](CC(C)C)NC(=O)[C@H](CCN)NC1=O)[C@@H](C)O [Colistin, reference compound] (X1-[Dab]T[Dab][Dab][Dab][dL]L[Dab][Dab]T; lactam 4-C (inferred); N-terminus assumed)
activity against S. aureus USA300 under all these conditions (S. aureus USA300 [1]): inactive | activity against P. aeruginosa under all the conditions tested (P. aeruginosa E411-17 [2]): retained pseudomonacidal activity | lysis of human red blood cells (human red blood cells; at 400 μM, 545 nm): did not lyse | toxicity to HepG2 (Human liver HepG2 cells; 24 h, MTS): subtle effects | toxicity to HaCaT ([3]; at 100 μM): little toxicity | time to eliminate P. aeruginosa (P. aeruginosa E411-17 [4]): 30 min

minimal inhibitory concentration (MIC), S. aureus USA 300 (S. aureus USA300 [5]; USA300): 0.5 µM (≈ 0.81 µg/mL) | minimal inhibitory concentration (MIC), S. epidermidis 1457 (S. epidermidis 1457; 1457): 0.5 µM (≈ 0.81 µg/mL)
Compound: CCCCCCCCCC(=O)N[C@@H](Cc1c[nH]c2ccccc12)C(=O)N[C@H](CC(N)=O)C(=O)N[C@@H](CC(=O)O)C(=O)N[C@@H]1C(=O)NCC(=O)N[C@@H](CCCN)C(=O)N[C@@H](CC(=O)O)C(=O)N[C@H](C)C(=O)N[C@@H](CC(=O)O)C(=O)NCC(=O)N[C@H](CO)C(=O)N[C@@H]([C@H](C)CC(=O)O)C(=O)N[C@@H](CC(=O)c2ccccc2N)C(=O)O[C@@H]1C [Daptomycin, reference compound]
activity against S. aureus USA300 under all these conditions (S. aureus USA300 [1]): remained potent | activity against P. aeruginosa under all the conditions tested (P. aeruginosa E411-17 [2]): did not display any activity | toxicity to HepG2 (Human liver HepG2 cells; 24 h, MTS): subtle effects | time to kill MRSA USA300 (MRSA USA300): ~90 min

Compound: KRIVQRIK-NH2 [KR-8]
antibacterial activity in the standard Mueller Hinton Broth (MHB) (bacteria): not antibacterial

Compound: KRWWQWWK-NH2 [KR-8+]
minimal inhibitory concentration (MIC), E. coli E423-17 (E. coli E423-17; E423-17): 4 to 8 µM | MIC in the presence of 150 mM NaCl (S. aureus USA300 [1]): 16 to 32 µM | HC10 (10% hemolytic concentration) (human red blood cells): 300 µM | hemolysis (human red blood cells; at 400 μM): 18% | LC50, HepG2 (Human liver HepG2 cells; 24 h, MTS): 12.5 µM | minimal inhibitory concentration (MIC), A. baumannii B28-16 (A. baumannii B28-16): 16 µM | minimal inhibitory concentration (MIC), S. epidermidis 1457 (S. epidermidis 1457; 1457): 16 µM

Compound: LLGDFFRKSK-NH2 [LL-10]
antibacterial activity in the standard Mueller Hinton Broth (MHB) (bacteria): not antibacterial

Compound: LWGRFFRKWK-NH2 [LL-10+]
minimal inhibitory concentration (MIC), E. coli E423-17 (E. coli E423-17; [7]): 32 µM | MIC in the presence of 150 mM NaCl (S. aureus USA300 [1]): > 32 µM | HC10 (10% hemolytic concentration) (human red blood cells): > 400 µM | toxicity to HepG2 (Human liver HepG2 cells): subtle effects | LC50, HepG2 (Human liver HepG2 cells; 24 h, MTS): > 100 µM | minimal inhibitory concentration (MIC), S. aureus USA 300 (S. aureus USA300 [5]; [7]): 16 µM | minimal inhibitory concentration (MIC), A. baumannii B28-16 (A. baumannii B28-16): 64 µM | minimal inhibitory concentration (MIC), S. epidermidis 1457 (S. epidermidis 1457; [7]): 32 µM

Compound: RIKDFLRNLV-NH2 [RIK-10]
activity against E. coli in standard MHB (E. coli): active

Compound: RKSKEKIGK-NH2 [RK-9]
antibacterial activity in the standard Mueller Hinton Broth (MHB) (bacteria): not antibacterial

Compound: RWKRFLRNWV-NH2 [RIK-10+]
minimal inhibitory concentration (MIC), E. coli E423-17 (E. coli E423-17; E423-17): 4 µM | MIC in the presence of 150 mM NaCl (S. aureus USA300 [1]): > 32 µM | hemolysis (human red blood cells; at 400 μM): 18% | LC50, HepG2 (Human liver HepG2 cells; 24 h, MTS): 100 µM | minimal inhibitory concentration (MIC), S. aureus USA 300 (S. aureus USA300 [5]; [7]): 16 µM | 50% lethal concentration (LC50), HaCaT [3]: 100 µM | minimal inhibitory concentration (MIC), A. baumannii B28-16 (A. baumannii B28-16): 8 µM | minimal inhibitory concentration (MIC), S. epidermidis 1457 (S. epidermidis 1457; 1457): 64 µM | minimal inhibitory concentration (MIC), P. aeruginosa E411-17 (P. aeruginosa E411-17 [6]; [7]): 4 µM | MIC, K. pneumoniae E406-17 (K. pneumoniae E406-17): 32 µM

Compound: RWWKKWWGK-NH2 [RK-9+]
minimal inhibitory concentration (MIC), E. coli E423-17 (E. coli E423-17; E423-17): 4 to 8 µM | MIC in the presence of 150 mM NaCl (S. aureus USA300 [1]): 16 to 32 µM | HC10 (10% hemolytic concentration) (human red blood cells): > 400 µM | toxicity to HepG2 (Human liver HepG2 cells): subtle effects | LC50, HepG2 (Human liver HepG2 cells; 24 h, MTS): > 100 µM | minimal inhibitory concentration (MIC), P. aeruginosa E411-17 (P. aeruginosa E411-17 [6]; E411-17): 16 µM
